Legend:
THP-1 cells = test: Proliferation assay; format: cell-based; details: Homo sapiens, THP-1, 72 h
Method in brief: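 THP-1 cells were grown in RPMI-1640 with 0.05 mM 2-mercaptoethanol and 10% FBS. Cells were plated 5,000/well with ≥5 two-fold dilutions of test compound (top 50 μM, 0.1% DMSO final), in triplicate wells with ≥2 biological replicates.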

[1] = test system: Molm13 clones CRISPR-targeted with EGFP or p53 gRNA; test: Proliferation assay in CRISPR-targeted Molm13 clones; format: cell-based; details: Homo sapiens, MOLM-13, 72 h, Molm13 clone 2p (p53 gRNA), 3-day treatment
HL60 cells = test: Proliferation assay; format: cell-based; details: Homo sapiens, HL-60, 72 h
Method in brief: (§1)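 CellTiter-Glo, 5,000 cells/well. Cells received 0.1% DMSO or at least five two-fold dilutions of test compound (top 50 μM, final DMSO 0.1%), in triplicate wells and ≥2 biological replicates, for 72 h at 37°C. Reagent was added after equilibration to RT, with 30 min dark incubation before luminescence. Signals were normalized to DMSO wells and GI50 obtained by curve fitting. Curve error bars are SEM.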

WDR5 [2] = target: T1, WDR5 (Homo sapiens, UniProt P61964); test: Western blot of endogenous WDR5 levels; format: cell-based; details: MV4:11, 4 µM, 24 hours
WDR5 [3] = target: T1, WDR5; test: 10-mer-Thr-FAM peptide TR-FRET competition assay; format: binding; details: Kd, corresponds to TR-FRET Ki of Table S1
[4] = test system: p53 and p21 protein levels in MV4:11 cells; test: p53/p21 induction western blot; format: cell-based, human; details: MV4:11, 2 μM, 24 h
Method in brief: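 Treatment lasted 24 h with test compound or its negative control, at 2 μM in MV4:11 and 3 μM in Molm13. Comparators were 2 μM Nutlin-3 or 0.1% DMSO. Four million cells were PBS-washed and lysed 10 min on ice in Kischkel buffer. p53 and p21 were detected by western blot, with histone H3 as loading control.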

MV4:11 cells [5] = test: Cell cycle analysis; format: cell-based, human; details: 2 μM, up to 6 days
Method in brief: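 1 million cells were fixed dropwise in ice-cold 70% ethanol (≥2 h, […]) and stained with PI (10 μg/mL) plus RNase for 20 min at RT in the dark. Flow: ≥10,000 events, doublets excluded. Three biological replicates, SEM.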

[6] = test system: NPM1 localisation in MV4:11 cells; test: Nucleophosmin; format: cell-based, human; details: MV4:11, 4 μM, 3 days
Method in brief: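 Cells were cytospun onto slides (100,000 cells, 800 rpm, 3 min) and immunostained for NPM. The per-cell nucleolar-to-nucleoplasmic NPM ratio was quantified from two biological replicates (SD). One-way ANOVA with Dunnett's test versus DMSO.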

GDM-1 cells = test: Proliferation assay; format: cell-based; details: Homo sapiens, GDM-1, 72 h
Method in brief: as §1

MV4:11 cells [7] = test: Proliferation assay; format: cell-based, human; details: MV4:11, 3 days, mean with SEM
Method in brief: as §1

[8] = test system: TP53 mRNA on polysomes in MV4:11 cells; test: Polysome fractionation with RT-qPCR; format: cell-based, human; details: MV4:11, 5 μM, 24 h
Method in brief: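 15 × 10^6 MV4:11 cells were treated 24 h with 5 μM test compound or DMSO and lysed 10 min on ice. Target mRNAs in monosomal and polysomal fractions were measured by RT-qPCR and normalized to GAPDH. Values were expressed as percent of total RNA, relative to DMSO.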

MLL1 complex = MLL1 complex (Homo sapiens, UniProt P61964); test: MLL1 HMT assay; format: biochemical
[9] = test system: p53 turnover in MV4:11 cells; test: Cycloheximide; format: cell-based, human; details: MV4:11, 2 μM, 24 h before CHX
Method in brief: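 Before the cycloheximide chase, MV4:11 cells were pretreated 24 h with 2 μM test compound, 2 μM Nutlin-3 as comparator, or DMSO only. p53 was then followed by immunoblot.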

[10] = test system: PARP-1 cleavage in MV4:11 cells; test: Induction of PARP1 cleavage; format: cell-based, human; details: 2 μM
Method in brief: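 MV4:11 cells were treated 1, 2, 3 or 6 days with 2 μM test compound, its negative control or 0.1% DMSO. Cleaved PARP-1 was detected by western blot, with histone H3 as loading reference.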

MA93 FLT3-ITD cells = test: Proliferation assay; format: cell-based; details: Homo sapiens, 72 h
Method in brief: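 CellTiter-Glo at 2,000 cells/well. MA93 Ras and MA93 FLT3/ITD were maintained in IMDM/20% FBS. Parental MA93 received IMDM/20% FBS plus 10 ng/mL human SCF, TPO, FLT3L, IL3 and IL6. Dosing used ≥5 two-fold dilutions from 50 μM top, 0.1% DMSO final, in triplicate wells with ≥2 biological replicates. Plates ran 72 h at 37°C, followed by 30 min reagent incubation at RT in the dark. GI50 came from DMSO-normalized luminescence.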

With `Cc1nc(F)ccc1-c1cc(Cn2ccn(C)c2=N)cc(C(=O)NCc2ccc(Cl)c(Cl)c2)c1` [Compound C6, N-(3,4-Dichlorobenzyl)-3-(6-fluoro-2-methylpyridin-3-yl)-5-((2-imino-3-methyl-2,3-dihydro-1H-imidazol-1-yl)methyl)benzamide] the GI50 (THP-1 cells) was > 50 µM, the GI50 [1] was 18 µM and the GI50 (HL60 cells) was 14.8 ± 1.1 µM. For the same compound, the WDR5 protein levels (WDR5 [2]) was “no measurable effect on WDR5 levels”, the Kd (WDR5 [3]) was ~0.1 nM and the “p53 and p21 protein induction” value [4] was “moderately induces p53”. For the same compound, the “cell-cycle distribution, sub-G1 DNA content” value (MV4:11 cells [5]) was “time-dependent increase in cells with a sub-G1 DNA content”, the “NPM1 distribution, nucleolar stress” value [6] was “redistribution of nucleophosmin (NPM1) from the nucleolus to the nucleoplasm” and the GI50 (GDM-1 cells) was > 50 µM. For the same compound, the GI50 (MV4:11 cells [7]; Homo sapiens, MV4-11, 72 h) was 2000 nM, the GI50 (MV4:11 cells [7]) was 3200 ± 213 nM and the “polysome-associated mRNAs” value [8] was “promoted an accumulation of polysome-associated mRNAs for TP53”. For the same compound, the “specificity of HMT inhibition among all MLL/SET complexes” value (MLL1 complex) was “specific for MLL1, with little activity against other MLL/SET family members”, the “window of selectivity for MLL1 over other MLL/SET complexes” value (MLL1 complex) was ≥ 250 fold and the IC50 (MLL1 complex; MLL1 HMT IC50, H3 peptide as substrate) was ~20 nM. The “p53 turnover in CHX chase” value [9] was “no detectable effects on p53 turnover”, the “time to detection of cleaved PARP-1” value [10] was ≤ 24 h and the GI50 (MA93 FLT3-ITD cells) was 2470 ± 137 nM.
